Assay results reported in ChEMBL document CHEMBL1926614, “Substituted thiazoles V. synthesis and antitumor activity of novel thiazolo[2,3-b]quinazoline and pyrido[4,3-d]thiazolo[3,2-a]pyrimidine analogues” (2012).

Assays:
Format in all cases: functional
[1] = system: KM12; experiment: Growth inhibition of human KM12 cells at 10 uM after 48 hrs by coulter counting; settings: KM12, 48 h, read-out: GI
Procedure, shortened: (§1)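 Single-dose primary screen across the full NCI 60-cell-line panel. Stocks were made in DMSO and diluted in PBS to a final DMSO below 1%. Cultures at 6 × 10⁴ cells/ml were run in duplicate wells alongside PBS/DMSO vehicle controls at 37 °C in humidified 5% CO₂. Data were expressed as percent growth of treated cells.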

[2] = system: SK-MEL-28; experiment: Growth inhibition of human SK-MEL-28 cells at 10 uM after 48 hrs by coulter counting; settings: SK-MEL-28, 48 h, read-out: GI; procedure, shortened: as §1
[3] = system: M14; experiment: Growth inhibition of human M14 cells at 10 uM after 48 hrs by coulter counting; settings: M14, 48 h, read-out: GI; procedure, shortened: as §1
[4] = system: NCI-H23; experiment: Growth inhibition of human NCI-H23 cells at 10 uM after 48 hrs by coulter counting; settings: NCI-H23, 48 h, read-out: GI; procedure, shortened: as §1
[5] = system: NCI-H522; experiment: Growth inhibition of human NCI-H522 cells at 10 uM after 48 hrs by coulter counting; settings: NCI-H522, 48 h, read-out: GI; procedure, shortened: as §1
[6] = system: LOX IMVI; experiment: Growth inhibition of human LOXIMVI cells at 10 uM after 48 hrs by coulter counting; settings: read-out: GI; procedure, shortened: as §1
[7] = system: NCI/ADR-RES; experiment: Growth inhibition of human NCI/ADR-RES cells at 10 uM after 48 hrs by coulter counting; settings: read-out: GI; procedure, shortened: as §1
[8] = system: HL-60(TB); experiment: Growth inhibition of human HL-60(TB) cells at 10 uM after 48 hrs by coulter counting; settings: HL-60, 48 h, read-out: GI
Procedure, shortened: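 Test compound was dissolved in DMSO and diluted in phosphate-buffered saline to a final DMSO level below 1%. Dilutions were plated in duplicate with cell culture at 6 × 10⁴ cells/ml. Vehicle controls held PBS and DMSO at matching dilutions. Incubation was at 37 °C, humidified, under 5% CO₂. Data were reported as percent growth of treated cells.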

[9] = system: HT-29; experiment: Growth inhibition of human HT-29 cells at 10 uM after 48 hrs by coulter counting; settings: HT-29, 48 h, read-out: GI; procedure, shortened: as §1
[10] = system: HCC 2998; experiment: Growth inhibition of human HCC2998 cells at 10 uM after 48 hrs by coulter counting; settings: HCC 2998, 48 h, read-out: GI; procedure, shortened: as §1
[11] = system: UACC-257; experiment: Growth inhibition of human UACC257 cells at 10 uM after 48 hrs by coulter counting; settings: UACC-257, 48 h, read-out: GI
Procedure, shortened: (§2)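 Single-dose screen in the NCI 60 human tumor cell line panel (nine subpanels). Compounds dissolved in DMSO and diluted in phosphate buffered saline, keeping final DMSO below 1%. Added in duplicate wells to cells at 6 × 10⁴ cells/ml. Controls held PBS and DMSO at matching dilutions. Incubated at 37 °C, humidified, 5% CO₂. Reported as percent growth of treated cells.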

[12] = system: SK-MEL-2; experiment: Growth inhibition of human SK-MEL-2 cells at 10 uM after 48 hrs by coulter counting; settings: SK-MEL-2, 48 h, read-out: GI; procedure, shortened: as §1
[13] = system: EKVX; experiment: Growth inhibition of human EKVX cells at 10 uM after 48 hrs by coulter counting; settings: read-out: GI; procedure, shortened: as §1
[14] = system: UACC-62; experiment: Growth inhibition of human UACC62 cells at 10 uM after 48 hrs by coulter counting; settings: UACC-62, 48 h, read-out: GI; procedure, shortened: as §2
[15] = system: K562; experiment: Growth inhibition of human K562 cells at 10 uM after 48 hrs by coulter counting; settings: K562, 48 h, read-out: GI; procedure, shortened: as §1
[16] = system: MOLT-4; experiment: Growth inhibition of human MOLT4 cells at 10 uM after 48 hrs by coulter counting; settings: MOLT-4, 48 h, read-out: GI; procedure, shortened: as §1
[17] = system: MCF7; experiment: Growth inhibition of human MCF7 cells at 10 uM after 48 hrs by coulter counting; settings: MCF7, 48 h, read-out: GI; procedure, shortened: as §1
[18] = system: SF-539; experiment: Growth inhibition of human SF539 cells at 10 uM after 48 hrs by coulter counting; settings: SF-539, 48 h, read-out: GI; procedure, shortened: as §1
[19] = system: MDA-MB-435; experiment: Growth inhibition of human MDA-MB-435 cells at 10 uM after 48 hrs by coulter counting; settings: MDA-MB-435, 48 h, read-out: GI; procedure, shortened: as §1
[20] = system: OVCAR-4; experiment: Growth inhibition of human OVCAR4 cells at 10 uM after 48 hrs by coulter counting; settings: OVCAR-4, 48 h, read-out: GI; procedure, shortened: as §1
[21] = system: IGROV-1; experiment: Growth inhibition of human IGROV1 cells at 10 uM after 48 hrs by coulter counting; settings: IGROV-1, 48 h, read-out: GI; procedure, shortened: as §1
[22] = Growth inhibition of human NCI-322M cells at 10 uM after 48 hrs by coulter counting; settings: read-out: GI; procedure, shortened: as §1
[23] = system: A498; experiment: Growth inhibition of human A498 cells at 10 uM after 48 hrs by coulter counting; settings: A498, 48 h, read-out: GI; procedure, shortened: as §1
[24] = system: CAKI-1; experiment: Growth inhibition of human Caki1 cells at 10 uM after 48 hrs by coulter counting; settings: CAKI-1, 48 h, read-out: GI; procedure, shortened: as §1
[25] = system: UO-31; experiment: Growth inhibition of human UO31 cells at 10 uM after 48 hrs by coulter counting; settings: UO-31, 48 h, read-out: GI; procedure, shortened: as §2
[26] = system: BT-549; experiment: Growth inhibition of human BT549 cells at 10 uM after 48 hrs by coulter counting; settings: BT-549, 48 h, read-out: GI; procedure, shortened: as §1
[27] = system: NCI-H226; experiment: Growth inhibition of human NCI-H226 cells at 10 uM after 48 hrs by coulter counting; settings: NCI-H226, 48 h, read-out: GI; procedure, shortened: as §1
[28] = system: HOP-62; experiment: Growth inhibition of human HOP62 cells at 10 uM after 48 hrs by coulter counting; settings: HOP-62, 48 h, read-out: GI; procedure, shortened: as §1
[29] = system: U-251; experiment: Growth inhibition of human U251 cells at 10 uM after 48 hrs by coulter counting; settings: U-251, 48 h, read-out: GI; procedure, shortened: as §2
[30] = system: RPMI-8226; experiment: Growth inhibition of human RPMI8226 cells at 10 uM after 48 hrs by coulter counting; settings: RPMI-8226, 48 h, read-out: GI; procedure, shortened: as §1
[31] = system: SF-295; experiment: Growth inhibition of human SF295 cells at 10 uM after 48 hrs by coulter counting; settings: SF-295, 48 h, read-out: GI; procedure, shortened: as §1
[32] = system: SK-MEL-5; experiment: Growth inhibition of human SK-MEL-5 cells at 10 uM after 48 hrs by coulter counting; settings: SK-MEL-5, 48 h, read-out: GI; procedure, shortened: as §1
[33] = system: SNB-75; experiment: Growth inhibition of human SNB75 cells at 10 uM after 48 hrs by coulter counting; settings: SNB-75, 48 h, read-out: GI; procedure, shortened: as §1
[34] = system: T47D; experiment: Growth inhibition of human T47D cells at 10 uM after 48 hrs by coulter counting; settings: read-out: GI; procedure, shortened: as §2
[35] = system: CCRF-CEM; experiment: Growth inhibition of human CCRF-CEM cells at 10 uM after 48 hrs by coulter counting; settings: read-out: GI; procedure, shortened: as §1
[36] = system: DU-145; experiment: Growth inhibition of human DU145 cells at 10 uM after 48 hrs by coulter counting; settings: DU-145, 48 h, read-out: GI; procedure, shortened: as §1
[37] = system: NCI-H460; experiment: Growth inhibition of human NCI-H460 cells at 10 uM after 48 hrs by coulter counting; settings: NCI-H460, 48 h, read-out: GI; procedure, shortened: as §1
[38] = system: SNB-19; experiment: Growth inhibition of human SNB19 cells at 10 uM after 48 hrs by coulter counting; settings: SNB-19, 48 h, read-out: GI; procedure, shortened: as §1
[39] = system: SF-268; experiment: Growth inhibition of human SF268 cells at 10 uM after 48 hrs by coulter counting; settings: SF-268, 48 h, read-out: GI; procedure, shortened: as §1
[40] = system: A549; experiment: Growth inhibition of human A549 cells at 10 uM after 48 hrs by coulter counting; settings: A549, 48 h, read-out: GI; procedure, shortened: as §1
[41] = system: HCT-116; experiment: Growth inhibition of human HCT116 cells at 10 uM after 48 hrs by coulter counting; settings: HCT-116, 48 h, read-out: GI; procedure, shortened: as §1
[42] = system: ACHN; experiment: Growth inhibition of human ACHN cells at 10 uM after 48 hrs by coulter counting; settings: read-out: GI; procedure, shortened: as §1

Structure (SMILES): C1=CN2C(=NC3=C(CCC/C3=C\c3cccs3)C2c2cccs2)S1 (configuration not stated)
- inhibition of growth at 10 µM [1]: > 10%
- inhibition of growth at 10 µM [2]: > 10%
- inhibition of growth at 10 µM [3]: > 10%
- inhibition of growth at 10 µM [4]: > 10%
- inhibition of growth at 10 µM [5]: > 10%
- inhibition of growth at 10 µM [6]: 13%
- inhibition of growth at 10 µM [7]: > 10%
- inhibition of growth at 10 µM [8]: > 10%
- inhibition of growth at 10 µM [9]: > 10%
- inhibition of growth at 10 µM [10]: > 10%
- inhibition of growth at 10 µM [11]: > 10%
- inhibition of growth at 10 µM [12]: > 10%
- inhibition of growth at 10 µM [13]: > 10%
- inhibition of growth at 10 µM [14]: > 10%
- inhibition of growth at 10 µM [15]: > 10%
- inhibition of growth at 10 µM [16]: > 10%
- inhibition of growth at 10 µM [17]: > 10%
- inhibition of growth at 10 µM [18]: > 10%
- inhibition of growth at 10 µM [19]: > 10%
- inhibition of growth at 10 µM [20]: > 10%
- inhibition of growth at 10 µM [21]: > 10%
- inhibition of growth at 10 µM [22]: > 10%
- inhibition of growth at 10 µM [23]: > 10%
- inhibition of growth at 10 µM [24]: > 10%
- inhibition of growth at 10 µM [25]: 28.7%
- inhibition of growth at 10 µM [26]: > 10%
- inhibition of growth at 10 µM [27]: > 10%
- inhibition of growth at 10 µM [28]: > 10%
- inhibition of growth at 10 µM [29]: > 10%
- inhibition of growth at 10 µM [30]: > 10%
- inhibition of growth at 10 µM [31]: > 10%
- inhibition of growth at 10 µM [32]: > 10%
- inhibition of growth at 10 µM [33]: 10.4%
- inhibition of growth at 10 µM [34]: > 10%
- inhibition of growth at 10 µM [35]: > 10%
- inhibition of growth at 10 µM [36]: > 10%
- inhibition of growth at 10 µM [37]: > 10%
- inhibition of growth at 10 µM [38]: > 10%
- inhibition of growth at 10 µM [39]: > 10%
- inhibition of growth at 10 µM [40]: > 10%
- inhibition of growth at 10 µM [41]: > 10%
- inhibition of growth at 10 µM [42]: > 10%
